Results reported in ChEMBL document CHEMBL1134964, “Heterocyclic benzazole derivatives with antimycobacterial in vitro activity” (2002).
In brackets after ≈: the same amount, converted by molar mass.

Experiments:
Type in all cases: functional
Mycobacterium kansasii [1] = assay: In vitro inhibition of Mycobacterium Kansasi (My 235/80) growth after 21 days culture.; details: 504 h
Mycobacterium avium [2] = assay: In vitro inhibition of Mycobacterium Avium (My 330/88) growth after 21 days culture.; details: 504 h
Outline: (§1)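 Micromethod broth MIC. Compounds tested at 500, 250, 125, 32, 16, 8, 4 and 2, plus one intermediate level between 125 and 32. Plates incubated at 37 C and read at 7, 14 and 21 days. MIC is the lowest concentration at which growth of the mycobacteria was inhibited. MIC could not be set where solubility in the test medium was limited.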

[3] = test system: Mycobacterium tuberculosis; assay: In vitro inhibition of Mycobacterium Tuberculosis (My 331/88) growth after 21 days culture.; details: 504 h; outline: as §1
Mycobacterium avium [4] = assay: In vitro inhibition of Mycobacterium Avium growth after 14 days culture.; details: 336 h; outline: as §1
Mycobacterium kansasii [5] = assay: In vitro inhibition of Mycobacterium Kansasi (My 235/80) growth after 14 days culture.; details: 336 h
Mycobacterium kansasii [6] = assay: In vitro inhibition of Mycobacterium Kansasi (My 6 509/96) growth after 21 days culture.; details: 504 h
[7] = test system: Mycobacterium tuberculosis; assay: In vitro inhibition of Mycobacterium Tuberculosis (My 331/88) growth after 14 days culture.; details: 336 h; outline: as §1
Mycobacterium kansasii [8] = assay: In vitro inhibition of Mycobacterium Kansasi (My 6 509/96) growth after 7 days culture.; details: 168 h
Mycobacterium kansasii [9] = assay: In vitro inhibition of Mycobacterium Kansasi (My 6 509/96) growth after 14 days culture.; details: 336 h
Mycobacterium kansasii [10] = assay: In vitro inhibition of Mycobacterium Kansasi (My 235/80) growth after 7 days culture.; details: 168 h
HeLa = assay: The compound was tested for cytotoxicity against HeLa cells.; details: Homo sapiens
Mycobacterium kansasii [11] = assay: In vitro minimum inhibitory concentration of the compound for anti-mycobacterial activity was determined against Mycobacterium kansasii (My 6 509/96) by micromethod after 7 days of incubation; details: 168 h
[12] = test system: Mycobacterium tuberculosis; assay: In vitro minimum inhibitory concentration the compound for anti-mycobacterial activity was determined against Mycobacterium tuberculosis (My 331/88) by micromethod after 21 days of incubation; details: 504 h; outline: as §1
[13] = Ratio of cytotoxicity to minimum inhibitory concentration of Mycobacterium tuberculosis My 331/88 was evaluated
Mycobacterium kansasii [14] = assay: In vitro minimum inhibitory concentration the compound for anti-mycobacterial activity was determined against Mycobacterium kansasii (My 235/80) by micromethod after 21 days of incubation; details: 504 h
Mycobacterium kansasii [15] = assay: In vitro minimum inhibitory concentration the compound for anti-mycobacterial activity was determined against Mycobacterium kansasii (My 235/80) by micromethod after 14 days of incubation; details: 336 h
Mycobacterium kansasii [16] = assay: In vitro minimum inhibitory concentration the compound for anti-mycobacterial activity was determined against Mycobacterium kansasii (My 6 509/96) by micromethod after 7 days of incubation; details: 168 h

| SMILES | MIC (Mycobacterium kansasii [1]) [µM] | MIC (Mycobacterium avium [2]) [µM] | MIC [3] [µM] | MIC (Mycobacterium avium [4]) [µM] | MIC (Mycobacterium kansasii [5]) [µM] | MIC (Mycobacterium kansasii [6]) [µM] | MIC [7] [µM] | MIC (Mycobacterium kansasii [8]) [µM] | MIC (Mycobacterium kansasii [9]) [µM] | MIC (Mycobacterium kansasii [10]) [µM] | CC50 (HeLa) [µM] | MIC (Mycobacterium kansasii [11]) [µM] | MIC [12] [µM] | Safety index [13] | MIC (Mycobacterium kansasii [14]) [µM] | MIC (Mycobacterium kansasii [15]) [µM] | MIC (Mycobacterium kansasii [16]) [µM] |
| --- | --- | --- | --- | --- | --- | --- | --- | --- | --- | --- | --- | --- | --- | --- | --- | --- | --- |
| Sc1nc2ccccc2o1 | 1000 (≈ 151 µg/mL) | 500 (≈ 75.6 µg/mL) | 500 (≈ 75.6 µg/mL) | 250 (≈ 37.8 µg/mL) | 1000 (≈ 151 µg/mL) | 1000 (≈ 151 µg/mL) | 500 (≈ 75.6 µg/mL) | 250 (≈ 37.8 µg/mL) | 500 (≈ 75.6 µg/mL) | 500 (≈ 75.6 µg/mL) |  |  |  |  |  |  |  |
| NC(=S)c1cccc(CSc2nc3ccccc3s2)c1 | 16 (≈ 5.06 µg/mL) | 62 (≈ 19.6 µg/mL) |  | 32 (≈ 10.1 µg/mL) | 16 (≈ 5.06 µg/mL) | 16 (≈ 5.06 µg/mL) |  |  | 16 (≈ 5.06 µg/mL) | 8 (≈ 2.53 µg/mL) | 36.7 | 8 (≈ 2.53 µg/mL) | 16 (≈ 5.06 µg/mL) | 4.6 |  |  |  |
| O=[N+]([O-])c1ccccc1CSc1nc2ccccc2o1 | > 125 | > 125 | > 250 | > 125 | 125 (≈ 35.8 µg/mL) | > 62 | > 250 | 62 (≈ 17.8 µg/mL) | > 62 | 125 (≈ 35.8 µg/mL) |  |  |  |  |  |  |  |
| N#Cc1cccc(CSc2nc3ccccc3o2)c1 | 125 (≈ 33.3 µg/mL) | 62 (≈ 16.5 µg/mL) | 125 (≈ 33.3 µg/mL) | 62 (≈ 16.5 µg/mL) | 62 (≈ 16.5 µg/mL) | 62 (≈ 16.5 µg/mL) | 125 (≈ 33.3 µg/mL) | 32 (≈ 8.52 µg/mL) | 62 (≈ 16.5 µg/mL) | 32 (≈ 8.52 µg/mL) |  |  |  |  |  |  |  |
| O=[N+]([O-])c1cccc(CSc2nc3ccccc3o2)c1 | > 32 | > 62 | 125 (≈ 35.8 µg/mL) | > 32 | > 32 | > 32 | > 62 | 32 (≈ 9.16 µg/mL) | 32 (≈ 9.16 µg/mL) | 32 (≈ 9.16 µg/mL) |  |  |  |  |  |  |  |
| O=[N+]([O-])c1ccc(CSc2nc3ccccc3s2)cc1 | > 250 | > 62 | > 125 | 32 (≈ 9.68 µg/mL) | > 62 | > 125 | > 32 | 32 (≈ 9.68 µg/mL) | > 32 | 32 (≈ 9.68 µg/mL) |  |  |  |  |  |  |  |
| NC(=S)c1ccc(CSc2nc3ccccc3o2)cc1 | 16 (≈ 4.81 µg/mL) | 32 (≈ 9.61 µg/mL) | 16 (≈ 4.81 µg/mL) | 32 (≈ 9.61 µg/mL) | 16 (≈ 4.81 µg/mL) | 16 (≈ 4.81 µg/mL) | 8 (≈ 2.4 µg/mL) | 8 (≈ 2.4 µg/mL) | 16 (≈ 4.81 µg/mL) | 8 (≈ 2.4 µg/mL) | 78.6 |  |  | 9.8 |  |  |  |
| c1ccc(CSc2nc3ccccc3o2)cc1 | 250 (≈ 60.3 µg/mL) | 125 (≈ 30.2 µg/mL) | 500 (≈ 121 µg/mL) | 62 (≈ 15 µg/mL) | 250 (≈ 60.3 µg/mL) | 250 (≈ 60.3 µg/mL) | 250 (≈ 60.3 µg/mL) | 32 (≈ 7.72 µg/mL) | 125 (≈ 30.2 µg/mL) | 125 (≈ 30.2 µg/mL) |  |  |  |  |  |  |  |
| N#Cc1ccc(CSc2nc3ccccc3s2)cc1 | > 500 | > 32 | 62 (≈ 17.5 µg/mL) | 32 (≈ 9.04 µg/mL) | 250 (≈ 70.6 µg/mL) | 32 (≈ 9.04 µg/mL) | 62 (≈ 17.5 µg/mL) | 16 (≈ 4.52 µg/mL) | 32 (≈ 9.04 µg/mL) | 125 (≈ 35.3 µg/mL) |  |  |  |  |  |  |  |
| N#Cc1ccc(CSc2nc3ccccc3o2)cc1 | > 32 | 62 (≈ 16.5 µg/mL) | > 62 | 62 (≈ 16.5 µg/mL) | 32 (≈ 8.52 µg/mL) | > 32 | > 62 | 16 (≈ 4.26 µg/mL) | 32 (≈ 8.52 µg/mL) | 32 (≈ 8.52 µg/mL) |  |  |  |  |  |  |  |
| O=[N+]([O-])c1ccc(CSc2nc3ccccc3o2)c([N+](=O)[O-])c1 |  | > 32 | 8 (≈ 2.65 µg/mL) | > 16 |  | 8 (≈ 2.65 µg/mL) | 8 (≈ 2.65 µg/mL) |  | 8 (≈ 2.65 µg/mL) | 4 (≈ 1.33 µg/mL) | 136 |  |  | 17 | 4 (≈ 1.33 µg/mL) | 4 (≈ 1.33 µg/mL) | 4 (≈ 1.33 µg/mL) |
| NC(=S)c1ccc(CSc2nc3ccccc3s2)cc1 | 8 (≈ 2.53 µg/mL) | 32 (≈ 10.1 µg/mL) | 8 (≈ 2.53 µg/mL) | 16 (≈ 5.06 µg/mL) | 8 (≈ 2.53 µg/mL) | 8 (≈ 2.53 µg/mL) | 4 (≈ 1.27 µg/mL) | 4 (≈ 1.27 µg/mL) | 8 (≈ 2.53 µg/mL) | 4 (≈ 1.27 µg/mL) | > 158 |  |  | >39.5 |  |  |  |
